Screening results (PubChem)
Compounds with a hit are over-represented: about 4.6% of the library has one in this group of screens.
OX1R antag-1 = blocks the human orexin 1 receptor | AID 434989 | inhibition, % at 5 µM | CHO/OX1R cells, Fluo-8 calcium fluorescence, orexin A | 0.43% of 330,000 active;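 active = inhibition above its plate's threshold, mean inhibition of all tested compounds on the plate plus 3 SD, cut at about 37% in these data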;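 note: 0% = orexin A challenge wells and 100% = SB-334867-A antagonist wells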
Target sequence (O43613 whole entry, looked up): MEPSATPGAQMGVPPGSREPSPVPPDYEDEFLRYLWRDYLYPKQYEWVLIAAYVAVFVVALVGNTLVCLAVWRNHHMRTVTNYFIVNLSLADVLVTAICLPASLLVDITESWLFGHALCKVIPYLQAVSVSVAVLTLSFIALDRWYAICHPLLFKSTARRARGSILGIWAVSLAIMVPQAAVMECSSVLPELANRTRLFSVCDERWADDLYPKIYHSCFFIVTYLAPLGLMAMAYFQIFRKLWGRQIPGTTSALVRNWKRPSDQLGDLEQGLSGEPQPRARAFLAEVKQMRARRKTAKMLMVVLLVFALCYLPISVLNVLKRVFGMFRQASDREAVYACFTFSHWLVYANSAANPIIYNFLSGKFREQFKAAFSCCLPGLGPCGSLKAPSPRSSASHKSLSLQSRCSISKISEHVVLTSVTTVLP
GPR7 antag = human neuropeptides B/W receptor 1 antagonism | P48145 | 1.1% of 290,000 active | GPR7-expressing cells, fluorescence antagonist assay | inhibition, % at 4.4 µM; in the data active = inhibition above about 16%, passing the limit was not always enough;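 note: cells stimulated with the agonist NPW; 0% = agonist with vehicle and 100% = vehicle without agonist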
Target sequence (P48145 whole entry, looked up): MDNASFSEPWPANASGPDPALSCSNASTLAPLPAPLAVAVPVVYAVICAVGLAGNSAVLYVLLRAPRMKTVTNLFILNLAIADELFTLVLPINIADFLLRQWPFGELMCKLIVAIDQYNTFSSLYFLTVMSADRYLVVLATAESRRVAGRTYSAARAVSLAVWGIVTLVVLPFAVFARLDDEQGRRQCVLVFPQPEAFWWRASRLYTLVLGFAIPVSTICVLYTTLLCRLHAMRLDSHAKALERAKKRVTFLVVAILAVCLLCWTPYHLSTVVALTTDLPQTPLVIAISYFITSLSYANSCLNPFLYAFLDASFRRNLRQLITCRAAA
CHO parental Ca = signal in parental CHO cells, OX1R antagonist counter-screen; parental CHO-K1, ATP-induced calcium, Fluo-8 fluorescence; 0.63% of 330,000 active; inhibition, % at 5.6 µM;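 active = inhibition above that plate's mean sample inhibition plus 3 SD, cut at about 26% in these data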;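 note: 0% = ATP-challenged DMSO wells and 100% = DMSO wells without ATP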
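Test system: untransfected parental CHO cell line; also added: ATP stimulus; dosing: 5.6 µM, single dose; signal: calcium-sensitive Fluo-8 fluorescence; measure: percent inhibition of ATP-evoked calcium rise, normalized to controls; benchmarks: low control ATP plus DMSO, high control DMSO only; replication: one well per compound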
OX1R antag-2 = OX1R (human) antagonism; O43613; OX1R-expressing cells, FRET antagonist read-out; inhibition, % at 6.6 µM; 1.8% of 330,000 active; AID 485270; in the data active = inhibition mostly above about 38%, no sharp cut-off; inactive = mostly below about 40%;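 note: 0% = agonist challenge alone and 100% = reference antagonist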
TAAR1 antagonist = human TAAR1 antagonism. 1.5% of 360,000 active. inhibition, % at 3 µM. CHO RD-HGA16 TAAR1, Fluo-8 calcium fluorescence, antagonist. AID 624466;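 active = inhibition above a per-plate cutoff, the mean inhibition of test compounds on that plate plus 3 SD, cut at about 49% in these data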;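 note: 0% = DMSO plus EC80 beta-PEA response and 100% = DMSO alone without agonist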
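Test system – hTAAR1-expressing CHO RD-HGA16 cells, Gα16-coupled · Also added – β-PEA at EC80 concentration, post-compound challenge · Compound – 3 µM, single point · Incubation – dye loading 75 min at 37 °C, then 30 min room temperature · Measured by – Fluo-8 intracellular calcium dye fluorescence, real-time kinetic reads · Benchmarks – vehicle and agonist controls · Replicates – singlicate, one well per test compound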
TAAR1 agonist = agonists of human TAAR1; CHO RD-HGA16 TAAR1, Fluo-8 calcium fluorescence; vehicle wells 0%, saturating PEA agonist 100%; activation, % at 3 µM; AID 624467; Q96RJ0; 0.99% of 360,000 active;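 active = activation above the mean activation of all test compounds in the run plus 3 SD, cut at about 38% in these data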
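Repeats: no replicates (n 1) | Material: CHO-derived RD-HGA16 cells with stable Gα16 and human TAAR1 | Technique: Kinetic Fluo-8 calcium fluorescence | Schedule: 17-24 h seeding, 75 min 37 °C dye, 30 min RT | Evaluation: % activation from peak over basal fluorescence ratio, DMSO-to-PEA scaled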
OX1R HTRF confirm = OX1R (human) antagonism, HTRF confirmed. shares compounds with OX1R antag-2. OX1R-expressing cells, HTRF antagonist assay. AID 492964. inhibition, % at 6.6 µM. 49% of 1,800 active; in the data active = inhibition above about 55%;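 note: CHO cells expressing OX1R stimulated with orexin A at about EC80; 0% = agonist challenge alone and 100% = reference antagonist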
CHO-K1 HTRF = counter-screen: parental CHO-K1 HTRF response; inhibition, % at 6.6 µM; parental CHO-K1 cells, HTRF counterscreen; 48% of 1,800 active; shares compounds with OX1R antag-2; in the data active = inhibition above about 17%;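 note: 0% = agonist challenge with vehicle and 100% = vehicle alone without agonist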
The depositor's hits bear a star; x = no result given.

SMILES | OX1R antag-1 | GPR7 antag | CHO parental Ca | OX1R antag-2 | TAAR1 antagonist | TAAR1 agonist | OX1R HTRF confirm | CHO-K1 HTRF
Cn1nnnc1SCC(=O)N1CCCCC1 | -14.0 | 3.6 | 12.8 | 8.0 | -0.6 | 1.9 | x | x
OCC[C@@H]1C[C@H](O)[C@@H](O)[C@]2(OCc3cc(Cl)ccc32)O1 | x | x | x | x | -0.8 | 3.1 | x | x
Cc1cc(C)n(CCNC(=O)[C@@H](Cc2ccccc2)NC(=O)[C@H]2O[C@@H](n3ccc(=O)[nH]c3=O)[C@H](O)[C@@H]2O)n1 | x | x | x | x | 13.2 | 0.7 | x | x
COc1ccc(S(=O)(=O)N2CCOCC2)cc1NC(=O)Cc1ccc(F)cc1 | x | x | x | x | -11.0 | 6.0 | x | x
CC(C)C(=O)Nc1ccc(C(=O)Nc2ccc(S(=O)(=O)N3CCOCC3)cc2)cc1 | -2.6 | -15.4 | -11.9 | 3.8 | x | x | x | x
Nc1ncnc2c1ncn2[C@@H]1O[C@H](CNC(=O)[C@@H](N)C2CCCCC2)[C@@H](O)[C@H]1O | -7.2 | x | -10.7 | 9.7 | 0.8 | 1.6 | x | x
O=C(O)c1ccc(-c2nn3c(=O)cc(N4CCNCC4)nc3s2)cc1 | x | x | x | x | -2.6 | 0.5 | x | x
COc1ccc2nc3oc(C(=O)N4CCC(C(N)=O)CC4)cc3cc2c1 | -4.7 | 6.3 | -6.0 | 154.2* | 14.2 | 4.7 | 27.7 | 37.5*
COCCN1Cc2cc(C(=O)OC)c3c(c2C1=O)c1cc(F)ccc1n3S(=O)(=O)c1cccc(C)c1 | x | x | x | x | -29.7 | 4.7 | x | x
Cc1ccc2ncc(NC(=O)c3ccc(F)cc3)c(=O)n2c1 | -18.9 | -1.6 | -1.2 | 90.8* | -6.5 | 17.9 | 29.4 | 33.3*
O=C(CSc1ccc(-c2cccs2)nn1)c1cccs1 | 20.5 | -2.2 | -19.8 | 111.3* | 6.0 | 2.0 | 95.3* | 6.3
O=C(NNc1c2ccccc2nc2ccccc12)c1ccccc1Cl | -13.8 | -7.0 | 1.0 | 82.8* | -10.0 | 1.6 | 50.0 | -1.0
CN1CCN(C2=C(NS(=O)(=O)c3cccs3)C(=O)c3ccccc3C2=O)CC1 | -11.2 | -10.2 | -3.7 | 131.8* | -13.8 | -0.4 | 62.3* | 98.7*
O=C(C[C@@H]1CC[C@H](NS(=O)(=O)c2ccccc2F)[C@@H](CO)O1)NCCCN1CCOCC1 | x | x | x | x | -1.4 | 4.1 | x | x
COc1cccc2cc(C(=O)OC3CCN(C)CC3)c(=O)oc12 | -30.4 | -4.0 | -14.2 | 40.2 | 21.8 | 0.8 | x | x
CCOC(=O)C1CSCCS(=O)(=O)N1Cc1ccc(Br)cc1 (configuration not stated) | x | x | x | x | -13.1 | -0.7 | x | x
Cc1ccc(N(CC(=O)Nc2ccccc2C(=O)NCc2ccco2)S(=O)(=O)c2ccccc2)cc1C | -3.4 | -23.0 | -6.2 | 43.5 | 13.5 | 2.1 | x | x
CC(C)Cn1[nH]c2c3c(ccc2c1=O)C(=O)c1ccccc1C3=O | -22.8 | -0.9 | -24.8 | 135.2* | x | x | 36.6 | 33.3*
COc1ccc(S(=O)(=O)Nc2ccc(S(=O)(=O)N3CCCC3)cc2)cc1 | -1.8 | -3.4 | -4.4 | 2.2 | 2.9 | 6.3 | x | x
c1cncc(-c2nc(NCc3ccc4c(c3)OCO4)c3ccccc3n2)c1 | 0.2 | -10.0 | -9.9 | 33.3 | 29.0 | 2.4 | x | x
c1cncc(-c2nc(NCC3COc4ccccc4O3)c3ccccc3n2)c1 (configuration not stated) | 20.8 | 0.0 | -23.9 | 94.9* | 54.2* | 14.2 | 55.5* | 13.2
Cc1ccc(NC(=O)CSc2nnc(-c3ccco3)o2)cc1 | -13.0 | 1.5 | -3.4 | 98.7* | 8.5 | 4.5 | 8.4 | 6.3
COc1ccc(Br)cc1/C=C/C(=O)Nc1ccc(C)cc1 | -9.6 | -9.1 | -25.7 | 94.6* | 30.2 | -1.8 | 68.5* | 21.6*
CN1CCN(C2=C(NS(=O)(=O)c3ccccc3)C(=O)c3ccccc3C2=O)CC1 | -23.0 | -9.2 | -15.6 | 96.0* | x | x | 73.9* | 89.5*
COc1cc(/C=N/NC(=O)c2sc3nc(C)cc(C)c3c2N)ccc1O | 25.9 | -2.2 | -10.8 | 99.7* | 33.6 | 8.2 | 97.7* | 24.6*
SMILES | OX1R antag-1 | GPR7 antag | CHO parental Ca | OX1R antag-2 | TAAR1 antagonist | TAAR1 agonist | OX1R HTRF confirm | CHO-K1 HTRF
O=c1c[n+]([O-])c2ccccc2n1OCc1c(F)cccc1F | 1.0 | -12.5 | -9.5 | 81.3* | 2.6 | 3.5 | 53.7 | 52.8*
O=C(Nc1ccc(Cl)c(C(F)(F)F)c1)c1ccncc1 | -6.7 | 3.4 | -11.8 | 31.7 | -24.8 | 21.0 | x | x
COc1ccc(OC)c(C(c2nnnn2Cc2ccco2)N2CCN(C)CC2)c1 (configuration not stated) | -14.2 | 18.9 | -12.5 | 22.0 | -18.5 | 1.3 | x | x
C[C@@H]1CN([C@H](C)CO)C(=O)CCCn2nncc2CO[C@H]1CN(C)Cc1cccc(C(=O)O)c1 | x | x | x | x | -15.6 | 2.7 | x | x
COC(=O)C[C@@H]1CC[C@H](NC(=O)c2ccc3c(c2)OCO3)[C@@H](CO)O1 | x | x | x | x | -11.2 | 4.2 | x | x
O=C(O)c1ccc(NC2=C(n3nnc4ccccc43)C(=O)c3ccccc3C2=O)cc1 | -13.2 | -15.6 | 5.9 | 173.5* | -7.6 | 1.8 | 53.2 | 55.9*
C#CCN1CC(COc2ccccc2)Oc2cccc(Oc3ccc(C(C)C)cc3)c2S1(=O)=O (configuration not stated) | x | x | x | x | 5.1 | 0.7 | x | x
Cc1ccc2c(c1)N(CC(=O)NC1CCCCC1C)C(=O)CO2 (configuration not stated) | -11.9 | -5.9 | -14.1 | 111.1* | 16.0 | 0.0 | 37.2 | -2.5
Cc1c(NS(=O)(=O)c2cccc(C(=O)NCc3ccc(Cl)cc3)c2)c(=O)n(-c2ccccc2)n1C | 24.1 | 14.3 | -24.1 | 84.4* | -10.3 | 14.3 | 83.6* | -0.2
Nc1nc2ccc(Cl)cc2cc1C(=O)NCCCN1CCOCC1 | x | x | x | x | -7.8 | 4.4 | x | x
CCCCCCCCN1C(=O)[C@H](CC(=O)NCCCCc2ccccc2)C[C@@]2(C(=O)OC)CCCCC=C12 | x | x | x | x | -25.8 | 7.2 | x | x
COC(=O)N(C)C[C@H]1OCc2cnnn2CCCC(=O)N([C@H](C)CO)C[C@H]1C | x | x | x | x | -19.7 | 1.5 | x | x
CCn1c(=O)c(C(C)=O)nc2ccccc21 | -9.1 | -6.7 | -16.9 | 99.7* | -9.7 | 1.9 | 30.8 | 5.3
O=C(CSc1ccc([N+](=O)[O-])cn1)Nc1ccc2[nH]c(=O)[nH]c2c1 | 5.0 | 7.3 | -2.5 | 93.0* | -19.5 | 2.3 | 27.5 | 24.3*
CCOCCCn1c(SCC(=O)Nc2ccccc2)nc2ccccc2c1=O | -31.8 | -13.5 | -18.9 | 8.9 | -0.6 | 6.2 | x | x
O=C(Nc1ccc2nsnc2c1)N1CCCCCC1 | -2.8 | 8.8 | -7.8 | 87.2* | 9.6 | -0.4 | 35.2 | 27.4*
CN(C)S(=O)(=O)c1cccc2c1C(=O)c1ccccc1C2=O | -14.4 | -7.2 | -6.6 | 104.8* | -4.9 | 1.4 | 20.3 | 16.6
C[C@@H]1CCCCO[C@@H](CN(C)C(=O)CCC(F)(F)F)[C@@H](C)CN([C@H](C)CO)C(=O)c2cc(NS(=O)(=O)c3cccs3)ccc2O1 | x | x | x | x | 3.1 | 1.7 | x | x
